Assay: Toxicity liver stage against HepG2, at 10uM
Type: cell-based
Parameters: test concentration 10 uM, cell line HepG2-A16-CD81EGFP
Details: human, HepG2-A16-CD81EGFP cells; read-out: INHIBITION
How it was run: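 Uninfected HepG2-A16-CD81EGFP cells, 3 × 10^3 per well, 1536-well, plated on prespotted compound at 10 μM final, parasite-free screening media added to match infected plates; puromycin 10 μM positive, DMSO 0.5% negative; run in parallel with 48 h PbLuc assay at 37 °C, 5% CO2; viability by CellTiter-Glo luminescence, normalized to controls.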

| SMILES | cytotoxicity at 10 µM |
| --- | --- |
| O=C(c1ccco1)N1CCC2(CCCN(c3ncccn3)C2)C1 (stereo unspecified) | -105% |
| COc1cc2c(cc1-c1nc3c(cnn3C(C)C)[nH]1)OCO2 | -6.85% |
| CCOCC(=O)N1Cc2nccn2CC(CN2CCCC2)C1 (stereo unspecified) | -76.3% |
| Cc1cc(C(=O)NCCN2CCCC(C)C2)nn1C(C)(C)C (stereo unspecified) | 9.34% |
| Cc1cnc(NCc2ccncc2)nc1-c1cnn(C)c1 | 15.4% |
| CCn1c(NCc2ccco2)nc2c(C)nn(C)c2c1=O | 2.48% |
| CCn1ccnc1CN(C)C(=O)Cn1ccc2ccccc2c1=O | 2.37% |
| CC(=O)N1CCCC(c2ccccn2)C1 (stereo unspecified) | -23.7% |
| Cc1nc(C(C)(C)NC(=O)Nc2ccncc2)no1 | 9.32% |
| CNC(=O)[C@H]1C[C@@H]2CN(S(=O)(=O)c3ccccc3)C[C@@H]2N1C(C)=O | -10.4% |
| Cc1ccc(S(=O)(=O)N2CCCC(c3n[nH]cc3C(=O)N(C)C)C2)cc1 (stereo unspecified) | 6.91% |
| CSc1ccccc1C(=O)NCCC(O)c1ccco1 (stereo unspecified) | -9.95% |
| COc1ccc([C@@H]2CN(c3cnccn3)C[C@H]2N(C)C)cc1 | 6.55% |
| CN(C)c1ncc2c(n1)C1(CCN(Cc3ccccc3F)C1)COC2 (stereo unspecified) | 10.6% |
| COc1ccc(OC)c(CN(Cc2ccco2)Cc2[nH]cnc2C)c1 | -2.51% |
| CN(Cc1ccsc1)C(=O)CN1CCCCC1Cn1cccn1 (stereo unspecified) | -1.07% |
| Clc1ccc(C2(CNC3=NCCN3)CCCC2)cc1 | 14.4% |
| COCCNC(=O)[C@@H]1CC[C@@H]2[C@@H](CCN2c2ncc(F)cn2)O1 | -0.554% |
| Cc1n[nH]c2c1C(c1ccc(F)cc1)SCC(=O)N2 (stereo unspecified) | 2.06% |
| CS(=O)(=O)N1CCC2(CC1)CC(CC(=O)NC1CC1)c1ccccc12 (stereo unspecified) | -0.105% |
| Cc1cnn(CC2CCCCN2C(=O)CN(C)C2CC2)c1 (stereo unspecified) | -1.23% |
| Cc1ccc(CN2CCOC3(CCN(C(=O)N4CCCC4)CC3)C2)cc1 | 5.7% |
| CC(C)c1nccn1C1CCCN(C(=O)CCCc2ccccn2)C1 (stereo unspecified) | -9.02% |

| SMILES | cytotoxicity at 10 µM |
| --- | --- |
| Cc1cc(C)n(CC(=O)Nc2cc(-c3ccncc3)[nH]n2)n1 | -5.77% |
| Cc1cc(NC(=O)C(C)NCCn2cccn2)no1 (stereo unspecified) | 10.6% |
| CN(CCc1ccc(F)cc1)Cc1nc2c(cnn2C)c(=O)[nH]1 | -1.69% |
| O=S(=O)(c1ccc(-c2cnco2)cc1)N1CCCC(O)(CO)CC1 (stereo unspecified) | 1.72% |
| CC(=O)c1c(C)nn(CC(=O)Nc2ccc(F)cc2)c1C | -72% |
| NC(=O)CN1CCCC(Cc2ccc(N)nn2)C1 (stereo unspecified) | -31.1% |
| CSc1ccc(C2SCC(=O)Nc3c2c(=O)[nH]n3C2CCOCC2)cc1 (stereo unspecified) | -14.9% |
| Cc1nnc(N2CC[C@H]3C[C@@H](C(=O)N4CCCC4)O[C@H]3C2)s1 | -70.6% |
| CC1CCN(CCNC(=O)C2CCN(C(=O)C3CC3)CC2)CC1 | 6.86% |
| Cn1ccnc1CN1CCCC2(CCN(CC3CCCO3)CC2)C1 (stereo unspecified) | -76.7% |
| Cc1cnn(CC2CCCCN2CC(=O)Nc2nc(C)cs2)c1 (stereo unspecified) | 0.109% |
| CC(C)=CCN1C(=O)[C@@H]2CC[C@H]1CN(c1ncccc1F)C2 | 9.72% |
| CNC(=O)C1(CCCc2ccccn2)CN(Cc2coc(C)n2)C1 | 8.62% |
| CCC(CO)N(Cc1ccccn1)Cc1ccc(-c2ccn[nH]2)s1 (stereo unspecified) | 2.66% |
| O=C(c1cccc(-n2cnnn2)c1)N1CCC2(CC1)OCCO2 | -126% |
| CC(=O)NC1CCN(c2nc(N(C)C)nc3c2CCN(C(C)=O)C3)CC1 | 0.541% |
| O=C(N[C@@H]1CCNC[C@H]1O)c1ccc(F)c(Cl)c1 | -11.1% |
| CC(C)n1nc2c(cc1=O)CN(Cc1ccc(-n3cccn3)cc1)CC2 | -145% |
| COCC(=O)N1CCn2c(Cn3cncn3)cnc2C1C (stereo unspecified) | 0.53% |
| O=C(c1cccnc1)N1CCCC(c2cc(C(F)F)n3ncnc3n2)C1 (stereo unspecified) | 0.745% |
| Cc1[nH]ncc1CCCNC(=O)Nc1ccc2c(c1)OC1(CCCC1)O2 | 18.6% |
| C[C@H]1CCCCN1CCCNc1nccc(-c2c[nH][nH]c2=O)n1 | -6.91% |
| Cc1ncsc1CCC(=O)N1CCn2cccc2C1c1cccnc1 (stereo unspecified) | -9.57% |

| SMILES | cytotoxicity at 10 µM |
| --- | --- |
| COC(=O)Cn1c(C)cc(=O)n2nc(-c3cccs3)nc12 | 8.74% |
| Cn1cnnc1C1CCCN(C(=O)c2cc(Cl)cc(Cl)c2)C1 (stereo unspecified) | -9.91% |
| Cc1cccc(C(C(=O)NCc2nc(-c3ncccn3)no2)N(C)C)c1 (stereo unspecified) | -1.57% |
| CCn1cnnc1CNC(=O)N1CCN(c2ccccc2O)CC1 | -1.47% |
| CSCCC(C)NC(=O)CCN1C(=O)CCc2cc(F)ccc21 (stereo unspecified) | 6.79% |
| CNC(=O)Cc1ccc(-n2ccnc2-c2ccc(C(=O)O)s2)cc1 | -1.53% |
| Clc1cc(CN2CCCCC2Cn2cncn2)c2ncccc2c1 (stereo unspecified) | -12.9% |
| CCN1C(=O)C[C@@H]2[C@@H]1CCN2S(=O)(=O)c1ccc(OC)cc1 | 0.434% |
| COc1ccccc1-c1csc(NC(=O)N2CCN(C)CC2C)n1 (stereo unspecified) | -3.24% |
| O=C(O)c1coc(COc2cccc3cnccc23)n1 | -110% |
| Cc1cccnc1CSCCCNS(C)(=O)=O | -15.1% |
| Cc1cc(NC(=O)CN2CCCC2c2noc(C)n2)n(C(C)(C)C)n1 (stereo unspecified) | 1.53% |
| C[C@@H](N)C(=O)N1CCC(c2[nH]ncc2-c2ccccc2)CC1 | -3.81% |
| Cc1cnn(C2CN(CCCOc3ccc(C#N)cc3)C2)c1 | 4.09% |
| CN(C)CC1[C@H]2CN(C(=O)c3cc(=O)[nH]c4ccc(F)cc34)C[C@@H]12 (stereo partly specified) | -6.68% |
| COCCNC(=O)c1cccnc1Oc1ccc(Cl)cc1 | 6.99% |
| NCC1CCCCN1C(=O)Cc1cccc(Br)c1 (stereo unspecified) | 0.907% |
| Cc1cc(C(=O)NCC(C)N2CCc3ccccc32)no1 (stereo unspecified) | -8.8% |
| Cc1noc(CCCC(=O)N2CCCCC2CNS(C)(=O)=O)n1 (stereo unspecified) | -0.88% |
| O=C(Cc1ccc2c(c1)CCC2)N1CCCC(n2cccn2)C1 (stereo unspecified) | -7.81% |
| Cc1nccnc1CCC1COCCN1C(=O)CCc1c(C)noc1C (stereo unspecified) | 5.7% |
| NC(=O)CSCCC(=O)NCC1CC1 | 6.2% |
| CCN(c1ccc(C(=O)N(Cc2cnn(C)c2)C(C)C)cn1)C(C)C | 16.2% |

| SMILES | cytotoxicity at 10 µM |
| --- | --- |
| NC(=O)C1CCCN(c2ccc(CNC(=O)c3csnn3)cc2)C1 (stereo unspecified) | -2.18% |
| O=C(c1ccc(Cl)cc1)N1CC2(CCNC2)OCc2ccccc21 (stereo unspecified) | 9.9% |
| CCCN1CCCn2nc(CNC(=O)CC3CCS(=O)(=O)C3)cc2C1 (stereo unspecified) | -2.1% |
| CN(CCn1cccn1)S(=O)(=O)c1cccc(F)c1C#N | 3.41% |
| Cc1cc(S(=O)(=O)Nc2cccc(I)c2)sc1C(=O)O | 3.76% |
| Cn1cnnc1SCc1cc2c(cc1Cl)OCO2 | 7.03% |
| CCCS(=O)(=O)N1CCN(c2cc(-n3cnc(C)c3C)nc(C)n2)CC1 | -8.51% |
| Cn1ccnc1CN1CCN(CC(O)c2cccc(F)c2)CC1 (stereo unspecified) | 1.59% |
| COCCn1ccnc1C1CCCN(C(=O)CSc2nnc(C)o2)C1 (stereo unspecified) | -4.3% |
| COc1ccccc1OCCNC(=O)NCC(C)C | 7.54% |
| c1cc(-c2ccc3c(c2)C2(CCNCC2)CC3)ccn1 | 56.9% |
| CCc1[nH]n(C)c(=N)c1-c1ccc2c(c1)OCO2 | -45.1% |
| COCCN(Cc1nc2c(cnn2C)c(=O)[nH]1)C(C)c1ccccc1 (stereo unspecified) | -1.47% |
| Cc1cnc(C)c(N2CCC(c3nccn3Cc3cscn3)CC2)n1 | 1.89% |
| Cc1noc(C)c1C(=O)N[C@@H]1CCC[C@@H](Oc2ccccc2)[C@@H]1O | 4.72% |
| O=C(c1ccccn1)N1CCC(Cc2cnc3[nH]ccc3c2)CC1 | -7.75% |
| COc1cccc(-c2noc(-c3ccc(NCC4CC4)nc3)n2)c1OC | 6.65% |
| Cc1cccc(-c2nc(CN3CC(n4nc(C)cc4C)C3)no2)c1 | 1.37% |
| CN(Cc1nnc(C2CC2)n1C)C1CCN(CCS(C)(=O)=O)C1 (stereo unspecified) | 0.918% |
| O=C1CC(c2ncc(-c3ccc4c(c3)OCCO4)[nH]2)CN1C1CC1 (stereo unspecified) | -4.62% |
| CCCn1nc2c(cc1=O)CN(Cc1cc(C)on1)CC2 | -13.9% |
| Cc1c(C)n(Cc2ccncc2)c2nc3c(c(N)c12)CCCCCC3 | 9.18% |
| O=C(Cc1ccc(F)cc1)N1CCCCC1c1ccn2ccnc2n1 (stereo unspecified) | -0.722% |

| SMILES | cytotoxicity at 10 µM |
| --- | --- |
| CC(NCC1(N(C)C)CCOCC1)c1ccc(S(C)(=O)=O)cc1 (stereo unspecified) | -3.27% |
| COCCN1CCC2(CC1)CN(C(=O)C1CC1)c1ccc(F)cc12 | -0.213% |
| Cn1nnc2cc(C(=O)NS(=O)(=O)c3cccc(C#N)c3)ccc21 | -6.29% |
| Cc1nn(-c2ncnc3[nH]cnc23)c2c1C(CC(C)C)CC(=O)N2 (stereo unspecified) | 11.2% |
| Cc1cc(=O)[nH]c(-n2nc(C)c(CCC(=O)NCc3cccs3)c2C)n1 | 10.3% |
| CCC(=O)Nc1ccccc1Sc1nc(Br)nn1C | 3.28% |
| CNC(=O)CN1CCC(NC(=O)N(C)Cc2c(C)noc2C)CC1 | 2.1% |
| COc1ccc(N2CCCN(CC(=O)N3CCNC(=O)C3)CC2)cc1 | 6.06% |
| CC(C)c1nc(CN2CCc3onc(-c4cccc(F)c4)c3C2)no1 | 5.56% |
| Cc1cccc(Nc2ccc(C3CCCCN3)cn2)n1 (stereo unspecified) | -1.93% |
| COCCNC(=O)CN1CCCC1c1c(C)nn(C)c1Cl (stereo unspecified) | -0.185% |
| CCc1nc(CNc2ccc(-c3nc(C4CC4)no3)cn2)no1 | -6.14% |
| Oc1ccc(-c2c(-c3ccccc3)ncn2C2CCNC2)cc1 (stereo unspecified) | -45.3% |
| Cc1ccc(NC2CCN(C(=O)CCCc3cccs3)CC2)nn1 | -8.49% |
| O=C(c1ccccc1)N1CCCC2(CCN2Cc2cccc(F)c2)C1 (stereo unspecified) | -121% |
| CCCN1CCN(S(=O)(=O)c2ncn(C)c2Cl)CC1 | 9.97% |
| CNS(=O)(=O)CC(=O)NC(C)Cc1cccc(Cl)c1 (stereo unspecified) | -8.15% |
| CCO[C@@H]1CO[C@@]2(CCCN(S(=O)(=O)c3ccccc3)C2)C1 | -77.2% |
| CCS(=O)(=O)NCC1Cn2nnc(-c3ccccc3)c2CO1 (stereo unspecified) | -75.4% |

Reference: ChEMBL document CHEMBL4513216, “Probing the Open Global Health Chemical Diversity Library for Multistage-Active Starting Points for Next-Generation Antimalarials” (ACS Infect Dis, 2020)
